This note sets out measurements from publication PMC4445677 (Journal of the American Chemical Society, 2014).

Entries after “also recorded” stand apart in the source; their conditions may differ.

Experiment [1] relates to nuclear extracts from human embryonic kidney (HEK) 293T cells. The experiment in a line: Labeling of ADP-ribosylation protein targets in nuclear extracts. Type of experiment: biochemical. Particulars: HEK 293T nuclear extracts; for protein labeling in nuclear extracts, NAD+ analogue alone: endogenous ARTDs only, 5-Et-6-a-NAD+ 250 μM, 6-a-NAD+ 100 μM. The essentials:
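Nuclear extracts from human HEK 293T cells are treated with a modified NAD+ analogue (250 μM), either alone or with added KA-ARTD1. Parent 6-a-NAD+ alone on extract serves as the positive control for ADP-ribose detection. Labelled targets are detected by click chemistry with biotin–azide and immunoblot, using a Ponceau S-stained membrane as the loading control.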

The subject of a further experiment is WT-ARTD1. The experiment is described as follows: Auto-ADP-ribosylation by click conjugation to biotin-azide reporter, WT-ARTD1. The settings on record: NAD+ analogue as substrate; up to 250 μM for 5-Et-6-a-NAD+. Format: biochemical, human.
A further experiment concerns KA-ARTD1. The experiment is described as follows: Auto-ADP-ribosylation by click conjugation to biotin-azide reporter, KA-ARTD1. Format: biochemical, human. The settings on record: NAD+ analogue as substrate; increasing concentrations.
Experiment [2] deals with wild-type ARTD1 (WT-ARTD1) (Homo sapiens, UniProt P09874). The experiment is described as follows: Inhibition of ADP-ribose transfer to Histone H1 using 6-a-NAD+. Format: biochemical.
The target in a further experiment is K903A ARTD1 (KA-ARTD1) (Homo sapiens, UniProt P09874, K903A). The description is as above. Type of experiment: biochemical.
The test system of a further experiment is KA-ARTD6. Particulars: lysine to alanine mutant.
The subject of a further experiment is WT-ARTD6. Particulars: up to 250 μM.
The next experiment relates to WT-ARTD2. The experiment is described as follows: Auto-ADP-ribosylation, WT-ARTD2. Type of experiment: biochemical, human. The settings on record: up to 250 μM.
The next experiment has as its system KA-ARTD2. The experiment is described as follows: Auto-ADP-ribosylation, KA-ARTD2. Type of experiment: biochemical, human. The settings on record: lysine to alanine mutant.

Chain of K903A ARTD1 (KA-ARTD1) (P09874 whole entry K903A): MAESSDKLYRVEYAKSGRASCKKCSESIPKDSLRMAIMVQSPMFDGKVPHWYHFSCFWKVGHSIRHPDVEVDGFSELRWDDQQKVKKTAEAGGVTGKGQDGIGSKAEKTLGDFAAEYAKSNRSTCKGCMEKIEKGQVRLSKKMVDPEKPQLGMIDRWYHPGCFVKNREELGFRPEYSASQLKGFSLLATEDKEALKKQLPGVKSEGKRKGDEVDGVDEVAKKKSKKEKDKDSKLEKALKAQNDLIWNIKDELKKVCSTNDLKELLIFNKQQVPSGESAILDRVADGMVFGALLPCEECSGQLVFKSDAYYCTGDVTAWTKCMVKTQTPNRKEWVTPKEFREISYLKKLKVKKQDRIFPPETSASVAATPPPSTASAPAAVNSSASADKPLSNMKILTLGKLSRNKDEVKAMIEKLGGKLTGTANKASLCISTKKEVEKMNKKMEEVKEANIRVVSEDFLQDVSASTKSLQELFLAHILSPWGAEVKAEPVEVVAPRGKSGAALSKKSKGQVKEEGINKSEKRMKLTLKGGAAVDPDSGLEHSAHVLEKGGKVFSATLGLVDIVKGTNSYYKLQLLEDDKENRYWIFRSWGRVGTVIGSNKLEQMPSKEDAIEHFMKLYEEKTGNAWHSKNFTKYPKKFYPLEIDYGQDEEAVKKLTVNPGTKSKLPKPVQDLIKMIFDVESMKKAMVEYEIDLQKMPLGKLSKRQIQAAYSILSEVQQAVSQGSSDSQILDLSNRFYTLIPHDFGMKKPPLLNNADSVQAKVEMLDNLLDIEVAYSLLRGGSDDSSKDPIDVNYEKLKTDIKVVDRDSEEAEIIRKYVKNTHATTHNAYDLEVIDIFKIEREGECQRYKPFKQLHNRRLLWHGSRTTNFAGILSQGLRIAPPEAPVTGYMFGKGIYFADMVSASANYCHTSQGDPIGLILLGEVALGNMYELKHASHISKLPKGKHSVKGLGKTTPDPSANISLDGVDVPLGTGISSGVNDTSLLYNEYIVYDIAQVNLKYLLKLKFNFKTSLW
Chain of wild-type ARTD1 (WT-ARTD1) (P09874 whole entry): as the sequence (P09874 whole entry K903A) above, with A903K counted along it

On to “6-alkyne-NAD^+ [6-a-NAD^+, reference compound]”, for which the “protein labeling in nuclear extracts, NAD+ analogue alone” value in experiment [1] was “labeling of several proteins”. Further, in the experiment on WT-ARTD1, the “auto-ADPr (modification) of WT-ARTD1” value is reported as “extensive poly-ADPr of WT-ARTD1”. The “auto-ADPr (modification) of KA-ARTD1” value in the experiment with KA-ARTD1 was “only mono-ADPr of KA-ARTD1”.

By IC50 is commonly meant the concentration needed to halve the response being measured. Turning to `CCc1cncc(C(N)=O)c1` [5-ethyl-nicotinamide], the IC50 in [2] came to 2.36 ± 0.368 mM; against K903A ARTD1 (KA-ARTD1), 165 ± 11 µM. Besides, at K903A ARTD1 (KA-ARTD1) (ratio of IC50 values WT-ARTD1 / KA-ARTD1), the “selectivity for KA-ARTD1 over WT-ARTD1” value came to 14 fold.

For the compound 5-Et-6-a-NAD^+, in experiment [1] (250 μM plus KA-ARTD1), the “protein labeling in nuclear extracts in the presence of KA-ARTD1” value was “extensive labeling”. Besides, in experiment [1], the “protein labeling in nuclear extracts, NAD+ analogue alone” value was “no labeling was detected”. For the same compound, the “modification of KA-ARTD6” value in the experiment on KA-ARTD6 was “conferred sensitivity”. For the same compound, in the experiment on WT-ARTD6, the “modification of WT-ARTD6” value was “no modification”. Further, in the experiment on WT-ARTD1, the “auto-ADPr (modification) of WT-ARTD1” value was “no modification of WT-ARTD1 was detected”. In addition, the “modification of WT-ARTD2” value in the experiment on WT-ARTD2 is “no modification”. Moreover, the “modification of KA-ARTD2” value in the experiment with KA-ARTD2 is listed as “conferred sensitivity”. In addition, the “auto-ADPr (modification) of KA-ARTD1” value with KA-ARTD1 is on record as “only mono-ADPr of KA-ARTD1; also recorded: resulted in auto-ADPr of KA-ARTD1”.
